These results are taken from ChEMBL document CHEMBL1932980, “Structure-activity relationships of 2-amino-3-aroyl-4-[(4-arylpiperazin-1-yl)methyl]thiophenes. Part 2: Probing the influence of diverse substituents at the phenyl of the arylpiperazine moiety on allosteric enhancer activity at the A₁ adenosine receptor” (Bioorg Med Chem, 2012).

Assay [1] concerns the target T1, Adenosine receptor A1 (Homo sapiens) (UniProt P30542).
T1 sequence (whole entry): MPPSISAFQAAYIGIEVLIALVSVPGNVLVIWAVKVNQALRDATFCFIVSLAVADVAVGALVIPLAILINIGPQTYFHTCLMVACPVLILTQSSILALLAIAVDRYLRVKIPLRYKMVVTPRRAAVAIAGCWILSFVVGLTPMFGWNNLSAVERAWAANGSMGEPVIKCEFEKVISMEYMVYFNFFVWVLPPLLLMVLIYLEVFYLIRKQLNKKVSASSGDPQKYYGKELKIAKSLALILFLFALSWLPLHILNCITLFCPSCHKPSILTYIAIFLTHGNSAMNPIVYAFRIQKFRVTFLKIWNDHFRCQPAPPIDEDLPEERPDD
In words: Binding affinity to recombinant human A1 adenosine receptor allosteric site expressed in CHO cells assessed as [3H]DPCPX Bmax shift at 10 uM after 90 mins relative to control. The class given is cell-based. The essentials: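 Saturation binding of [3H]DPCPX (0.05–20 nM) to hA1CHO membranes, run in triplicate, 90 min at 25 °C, in 50 mM Tris–HCl pH 7.4, with or without test compound at final 10 µM. Nonspecific binding taken with 1 µM DPCPX. KD and Bmax fitted by LIGAND. Shift is the fold of Bmax increase over control.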

Assay [2] addresses T1, Adenosine receptor A1 (Homo sapiens). The assay can be described thus: Allosteric enhancer activity at recombinant human A1 adenosine receptor expressed in CHO cells assessed as change in forskolin-induced cAMP production at 10 uM after 6 mins by radioimmunoassay. The assay is classed as functional, cell-based. The method in brief: (§1)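 hA1CHO cells (about 8000 fmol/mg protein) thawed from low-passage stocks, grown in Ham's F-12 with 10% FBS and G-418, then plated 48 h. Test compound at 0.01, 0.1, 1 or 10 µM with CPA (0.05–0.1 nM) for 6 min at 36 °C. Stopped with HCl (final 50 mM). cAMP in acidified extracts measured by radioimmunoassay. Reference enhancer run in each experiment. Four experiments per concentration.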

The target in assay [3] is T2, Adenosine receptor A3 (Homo sapiens) (UniProt P0DMS8).
T2 sequence (whole entry): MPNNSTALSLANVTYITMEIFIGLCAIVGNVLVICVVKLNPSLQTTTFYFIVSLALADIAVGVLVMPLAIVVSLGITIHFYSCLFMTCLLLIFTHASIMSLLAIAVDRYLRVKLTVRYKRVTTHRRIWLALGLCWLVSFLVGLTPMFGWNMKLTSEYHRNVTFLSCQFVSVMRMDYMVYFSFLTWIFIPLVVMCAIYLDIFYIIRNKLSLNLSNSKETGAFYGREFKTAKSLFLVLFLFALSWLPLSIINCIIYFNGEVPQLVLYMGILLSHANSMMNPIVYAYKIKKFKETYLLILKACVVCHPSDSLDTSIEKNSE
The assay can be described thus: Displacement of [3H]MRE3008F20 from recombinant human A3 adenosine receptor expressed in CHO cells at 10 uM after 120 mins by scintillation counting. The assay is classed as cell-based. The method in brief: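 Membranes from hA3CHO cells incubated with 2 nM [3H]MRE 3008F20 in 50 mM Tris–HCl, 10 mM MgCl2, 1 mM EDTA, pH 7.4 at 4 °C for 120 min. Compound added from a 100-fold DMSO stock, 1% DMSO final, also in controls. Separated by GF/B filtration and counted by scintillation. Result given as % of control specific binding.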
For orientation: Displacement assays read how much labelled ligand stays bound in the presence of the test substance.

The target in assay [4] is T1, Adenosine receptor A1 (Homo sapiens). In words: Allosteric enhancer activity at recombinant human A1 adenosine receptor expressed in CHO cells assessed as change in forskolin-induced cAMP production at 0.1 uM after 6 mins by radioimmunoassay. The class given is functional, cell-based. The essentials:
as §1
(In general: Cyclic AMP is a second messenger, typically raised through Gs and lowered through Gi signalling.)

Assay [5] addresses Adenosine receptor A2a (Homo sapiens) (UniProt P29274). The assay can be described thus: Displacement of [3H]ZM241385 from recombinant human A2A adenosine receptor expressed in CHO cells at 10 uM after 60 mins by scintillation counting. The class given is cell-based. The method in brief:
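Membranes from hA2ACHO cells incubated with 1 nM [3H]ZM 241385 in 50 mM Tris–HCl, 10 mM MgCl2, pH 7.4 at 4 °C for 60 min. Compound added from a 100-fold DMSO stock, 1% DMSO final, also in controls. Separated by GF/B filtration and counted by scintillation. Result given as % of control specific binding.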

The target in assay [6] is T1, Adenosine receptor A1 (Homo sapiens). The assay can be described thus: Binding affinity to recombinant human A1 adenosine receptor allosteric site expressed in CHO cells assessed as [3H]CCPA Bmax shift at 10 uM after 90 mins relative to control. The assay is classed as cell-based. The essentials:
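Saturation binding of [3H]CCPA (0.05–20 nM) to hA1CHO membranes. Membranes pretreated with adenosine deaminase 3 UI/mL for 30 min at 37 °C. Run in triplicate, 90 min at 25 °C, in 50 mM Tris–HCl pH 7.4, with or without test compound at final 10 µM. Nonspecific binding taken with 1 µM R-PIA. Bmax fitted by LIGAND. Shift is the fold of Bmax increase over control.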

Assay [7] shares this target. In words: Allosteric enhancer activity at recombinant human A1 adenosine receptor expressed in CHO cells assessed as change in forskolin-induced cAMP production at 0.01 uM after 6 mins by radioimmunoassay. The class given is functional, cell-based. The essentials: as §1
For assay [8] the target is unchanged. In words: Displacement of [3H]DPCPX from recombinant human A1 adenosine receptor expressed in CHO cells at 10 uM after 120 mins by scintillation counting. The assay is classed as cell-based. The essentials:
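Membranes from hA1CHO cells incubated with 1 nM [3H]DPCPX in 50 mM Tris–HCl pH 7.4 at 25 °C for 120 min. Compound added from a 100-fold DMSO stock, so 1% DMSO final, also present in controls. Bound ligand separated on GF/B filters and counted by scintillation. Result given as % of control specific binding.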

For assay [9] the target is unchanged. The assay can be described thus: Binding affinity to recombinant human A1 adenosine receptor allosteric site expressed in CHO cells assessed as potentiation of CCPA-induced [3H]DPCPX displacement at 10 uM after 90 mins relative to control. The class given is cell-based. The essentials:
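Competition of CCPA (0.01 nM–1 µM) against 1 nM [3H]DPCPX on hA1CHO membranes, run in triplicate, 90 min at 25 °C, in 50 mM Tris–HCl pH 7.4, with or without test compound at 10 µM. Nonspecific binding taken with 1 µM DPCPX. Ki by Cheng–Prusoff. Shift = Ki(CCPA)/Ki(CCPA + 10 µM compound).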

For assay [10] the target is unchanged. The assay can be described thus: Allosteric enhancer activity at recombinant human A1 adenosine receptor expressed in CHO cells assessed as change in forskolin-induced cAMP production at 1 uM after 6 mins by radioimmunoassay. The assay is classed as functional, cell-based. The essentials: as §1

Chain of Adenosine receptor A2a (Homo sapiens) (P29274 whole entry): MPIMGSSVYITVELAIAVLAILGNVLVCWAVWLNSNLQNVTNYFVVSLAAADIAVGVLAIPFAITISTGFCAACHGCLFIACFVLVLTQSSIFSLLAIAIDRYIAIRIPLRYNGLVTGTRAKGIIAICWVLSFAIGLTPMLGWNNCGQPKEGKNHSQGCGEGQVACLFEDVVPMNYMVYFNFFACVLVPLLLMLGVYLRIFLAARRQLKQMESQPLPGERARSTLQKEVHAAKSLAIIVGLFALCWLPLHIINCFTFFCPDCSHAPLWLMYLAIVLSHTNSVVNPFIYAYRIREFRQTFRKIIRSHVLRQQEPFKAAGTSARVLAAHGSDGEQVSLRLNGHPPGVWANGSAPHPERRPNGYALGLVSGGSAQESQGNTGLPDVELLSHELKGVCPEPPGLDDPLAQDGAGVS

One may read the inhibition as the relative decrease from the control value, in per cent. Turning to `Nc1scc(CN2CCN(c3ccc(Cl)c(Cl)c3)CC2)c1C(=O)c1ccc(Cl)cc1`, the results for the fold change (FC) in [1], in [6] and in assay [9] were 1, 4.6 and 3.8, respectively. Also, the Activity was -62% in assay [2], -13% in assay [4], -1.2% in assay [7] and -60% in assay [10]. Moreover, the figures for the inhibition in assay [3], in assay [5] and in assay [8] were 3%, 0% and 1%, respectively.

Turning to `Nc1scc(CN2CCN(c3ccc(Cl)cc3Cl)CC2)c1C(=O)c1ccc(Cl)cc1`, the fold change (FC) is 1 in assay [1], 4.4 in assay [6] and 3.7 in assay [9]. Also, the Activity is -74% in [2], -11% in assay [4], 2% in assay [7] and -54% in [10]. For the same compound, the inhibition in [3], in [5] and in [8] was 0% in each case.

As for `Nc1scc(CN2CCN(c3ccc(F)c(Cl)c3)CC2)c1C(=O)c1ccc(Cl)cc1`, the values for the fold change (FC) in assay [1], in assay [6] and in [9] were 1.1, 7 and 5.5, respectively. Besides, the Activity in [2] is -78%; in assay [4], -21%; in assay [7], 4.2%; in assay [10], -60%. In addition, the inhibition in assay [3], in assay [5] and in assay [8] was 0% throughout.

For `Nc1scc(CN2CCN(c3c(F)cc(F)cc3F)CC2)c1C(=O)c1ccc(Cl)cc1`, the fold change (FC) came out at 1 in assay [1], 4.5 in assay [6] and 3.6 in assay [9]. Also, the Activity is -78% in assay [2], -3.9% in [4], 4.2% in assay [7] and -56% in [10]. Moreover, the inhibition in assay [3], in [5] and in assay [8] was 0% in each case.

With `Nc1scc(CN2CCN(c3c(F)cccc3F)CC2)c1C(=O)c1cccc(C(F)(F)F)c1`, the fold change (FC) in assay [1] amounted to 0.9; in assay [6] it was 1.1; in assay [9], 1.2. For the same compound, the Activity was 4% in assay [2], 1.3% in [4], 2.1% in assay [7] and 1.3% in [10]. The inhibition in assay [3], in assay [5] and in [8] was 0% in each case.

On to `Nc1scc(CN2CCN(c3ccc(OC(F)(F)F)cc3)CC2)c1C(=O)c1ccc(Cl)cc1`, for which the fold change (FC) in assay [1] was found to be 1.1; in [6], 6.8; in assay [9], 5.3. Further, the Activity in assay [2] was -74%; in assay [4] it was -13%; in [7], 0%; in assay [10], -51%. For the same compound, the values for the inhibition in assay [3], in assay [5] and in assay [8] were 1%, 0% and 0%, respectively.

`Nc1scc(CN2CCN(C(=O)c3ccc(Cl)cc3)CC2)c1C(=O)c1ccc(Cl)cc1`: the fold change (FC) in [1] was 0.9; in assay [6], 1.6; in [9], 1.6. For the same compound, the Activity is -60% in [2], -10% in assay [4], -6.2% in assay [7] and -34% in [10]. Also, the inhibition in [3] is 0%; in [5] it was 0%; in assay [8] it was 1%.

For `Nc1scc(CN2CCN(c3ccc(F)cc3Cl)CC2)c1C(=O)c1ccc(Cl)cc1`, the values for the fold change (FC) in [1], in [6] and in assay [9] were 1.1, 5.2 and 4.2, respectively. In addition, the Activity in [2] is -70%; in [4], -6.2%; in assay [7], 6.1%; in assay [10] it was -39%. Besides, the inhibition in [3], in assay [5] and in [8] was 0% in each case.

On to `Nc1scc(CN2CCN(CC(=O)c3ccc(Cl)cc3)CC2)c1C(=O)c1ccc(Cl)cc1`, for which the figures for the fold change (FC) in [1], in assay [6] and in assay [9] were 0.9, 1.4 and 1.4, respectively. For the same compound, the Activity in assay [2] is -62%; in assay [4] it was 1%; in assay [7], -5%; in assay [10], -25%. The inhibition amounted to 0% in assay [3], 1% in [5] and 0% in assay [8].

With `COc1ccc(N2CCN(Cc3csc(N)c3C(=O)c3ccc(Cl)cc3)CC2)cc1`, the results for the fold change (FC) in [1], in assay [6] and in [9] were 0.9, 3.3 and 2.8, respectively. Moreover, the Activity in assay [2] is -52%; in [4] it was 0%; in assay [7], -1.2%; in assay [10], -15%. For the same compound, the inhibition in assay [3], in assay [5] and in assay [8] was 0% throughout.

As to `Nc1scc(CN2CCN(CCc3ccc(Cl)cc3)CC2)c1C(=O)c1ccc(Cl)cc1`, the fold change (FC) in [1] came out at 1; in assay [6] it was 3.1; in assay [9], 3.4. Moreover, the Activity in [2] is -76%; in assay [4], -3.1%; in assay [7], 1.2%; in assay [10], -32%. Also, the inhibition in [3] was 2%; in [5], 0%; in [8], 1%.

Consider `Cc1sc(N)c(C(=O)c2cccc(C(F)(F)F)c2)c1C`, for which the fold change (FC) worked out at 1 in [1], 1.3 in [6] and 1.7 in assay [9]. Moreover, the Activity was -57% in assay [2], -3.4% in assay [4], -8% in [7] and -31% in assay [10]. The inhibition in assay [5] and in [8] was 0% each time.
